In the library only some 29% were active in any assay of this set; here they are far more common.
tolC growth inh = growth inhibitors of E. coli tolC mutant, primary screen, strain BW25113 ΔtolC::kan, 384-well. OD615. growth inhibition, % at 10 µM (by protocol). 65,000 compounds, 2.2% hits. AID 573, 2007;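 active = growth inhibition at or above a cutoff equal to the mean over every tested compound plus 3 SD, cut at about 60% in these data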;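 also: growth measured after 20 h incubation at 37 °C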
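Test system: E. coli BW25113 ΔtolC::kan bacteria; incubation: 37 °C, 20 h exposure; medium: LB broth supplemented with 50 µg/mL kanamycin; read-out basis: percent growth inhibition; signal: A615 absorbance measurement; compound: 10 µM final, single dose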
CYP2C19 act = human CYP2C19 activators, primary screen, biochemical, luminescence; Cytochrome P450 2C19 (Homo sapiens), P33261; recombinant CYP2C19, luciferin-H EGE luminescence; hits give high values; 0 = fully inhibited enzyme, 1 = untreated enzyme; activation factor at 5 µM; 96,000 tested, under 10 active;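 active = activation factor of at least 2 at 5 µM in the primary screen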;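 also: 0 = wells with 2.5 mM tranylcypromine and 1 = vehicle-only wells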
CYP2C9 act = human CYP2C9 activators, primary screen, biochemical, luminescence. 96,000 compounds, 1.4% hits. recombinant CYP2C9, luciferin-H conversion; hits give high values; factor 1 = untreated enzyme, 0 = blocked. activation factor at 5 µM. Cytochrome P450 2C9 (Homo sapiens), P11712;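 active = activation factor of 2 or more for CYP2C9 at a 5 µM dose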;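 also: 0 = sulfaphenazole-blocked wells and 1 = vehicle-only wells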
Target sequence (P11712 whole entry, looked up): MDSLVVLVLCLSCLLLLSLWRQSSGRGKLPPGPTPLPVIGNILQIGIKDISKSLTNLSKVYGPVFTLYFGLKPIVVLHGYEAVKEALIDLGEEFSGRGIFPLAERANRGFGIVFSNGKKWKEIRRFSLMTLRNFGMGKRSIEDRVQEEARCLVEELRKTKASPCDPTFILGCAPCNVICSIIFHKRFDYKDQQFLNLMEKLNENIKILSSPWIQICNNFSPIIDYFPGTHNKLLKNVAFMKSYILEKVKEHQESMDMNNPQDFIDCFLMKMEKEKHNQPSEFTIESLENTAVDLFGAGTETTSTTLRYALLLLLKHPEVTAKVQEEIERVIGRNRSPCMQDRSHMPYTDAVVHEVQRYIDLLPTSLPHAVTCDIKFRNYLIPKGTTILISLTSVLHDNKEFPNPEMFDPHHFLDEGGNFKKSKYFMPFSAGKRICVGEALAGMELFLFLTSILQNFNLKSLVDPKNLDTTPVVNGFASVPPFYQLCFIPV
CYP2C19 inhib = blockers of cytochrome P450 2C19 activity – biochemical, luminescence, ADME assay, primary screen; P33261; CYP2C19 Supersomes, luciferin-H EGE luminescence, 30 min; inhibition, % at 5 µM; 96,000 compounds, 21% hits; AID 778, 2007;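 active = CYP2C19 inhibition above a set limit at 5 µM in the primary screen, cut at about 50% in these data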;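 also: plate controls were negative control wells for no effect and 2.5 mM tranylcypromine positive control for full effect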
CYP2C9 inhib = blockers of cytochrome P450 2C9 activity – biochemical, luminescence, ADME assay, primary screen; CYP2C9 Supersomes, luciferin-H conversion; inhibition, % at 5 µM; 96,000 compounds, 20% hits;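 active = blocking of liver enzyme CYP2C9 beyond about 50% at 5 µM, limit read from the data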
E coli WT exp = growth inhibitors of wild-type E. coli, primary screen, strain BW25113, expanded library, OD600; OD600 absorbance; growth inhibition, % at 100 µM; 98,000 compounds, 0.15% hits; AID 710, 2007;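 active = growth inhibition above about 50% at one test dose, limit read from the data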;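 also: growth measured after 20 h incubation at 37 °C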
* marks the source's active call; other numbers are inactive results; . = no result shown.

SMILES	tolC growth inh	CYP2C19 act	CYP2C9 act	CYP2C19 inhib	CYP2C9 inhib	E coli WT exp
CS(=O)(=O)N(CC(=O)NCc1ccco1)c1ccc(Cl)c(C(F)(F)F)c1	0	0.8	1.3	24	-28	-3
CC(=O)Nc1nc2cc3c(cc2s1)OCO3	-11	0.4	0.7	64*	28	-3
O=C(NCC(=O)N(Cc1ccccc1)C(C(=O)NCC1CCCO1)c1ccccc1)c1cccs1 (stereo not drawn)	.	0.9	0.8	6	16	2
CC(C)c1ccc(NC(=O)c2cccnc2)cc1	2	1	0.9	0	14	7
COc1ccc(-c2noc(CCCC(=O)O)n2)cc1	-4	1	1.1	4	-7	-2
COc1ccc(-c2nc3n(n2)C(=O)CC(c2ccco2)S3)cc1 (stereo not drawn)	12	.	.	.	.	-6
CCCNS(=O)(=O)c1ccc(CCC(=O)N2CCCCC2)cc1	0	0.6	0.7	40	28	7
CCN(CC)c1ccc(C2Nc3cccc4cccc(c34)N2)c(O)c1	12	0.8	1.2	24	-16	.
O=C(Nc1ccccc1)c1nnsc1S(=O)c1ccc(Cl)cc1 (stereo not drawn)	.	1.1	0.4	-6	64*	18
O=C(O)CCCNS(=O)(=O)c1ccc2ccccc2c1	-12	0.9	1.3	10	-34	-11
Cc1onc(-c2ccccc2Cl)c1C(=O)N1CCCc2ccccc21	16	0.3	0.8	68*	16	-4
COc1ccc(S(=O)NC2CCCCC2)c(OC)c1C (stereo not drawn)	.	0.7	1	26	2	-1
Cc1nn(-c2ccccc2)c(C)c1/C=N/n1c(-c2ccc(C(C)(C)C)cc2)n[nH]c1=S	.	0.7	0.2	34	82*	5
COc1cccc(-c2cc(C(=O)Nc3ccc4c(c3)OCCO4)c3ccccc3n2)c1	.	1.2	0.3	-17	71*	-12
Cc1cc(C)c2[nH]c(=O)c(C(c3nnnn3CC3CCCO3)N3CCC(C)CC3)cc2c1 (stereo not drawn)	29	1	0.9	4	11	-14
Cn1cc(S(=O)(=O)N2CCN(Cc3ccccc3)CC2)c(=O)n(C)c1=O	-3	1	1.1	2	-8	6
O=C(CSc1nnc2c(Cl)cc(Cl)cn12)N1CCN(S(=O)(=O)c2ccccc2)CC1	-1	0.9	1.1	6	-12	2
COc1ccc(/C=N/NC(=O)C2CCN(c3ncc(C(F)(F)F)cc3Cl)CC2)cc1	.	1	0.9	2	12	-12
CCCOC(=S)NC(=O)c1sc2ccccc2c1Cl	.	0.9	0.3	10	68*	1
N#Cc1cc2ccccc2nc1SCc1cccnc1	6	0.5	0.6	52*	40	-2
O=C1CC(c2ccc(S(=O)(=O)N3CCN(c4ccccc4)CC3)cc2)CN1 (stereo not drawn)	-4	0.9	0.8	10	19	2
CC(c1ccccc1)N1CC(C(=O)N2CCN(c3ccc(F)cc3)CC2)CC1=O (stereo not drawn)	.	1.1	1.6	-5	-55	7
N#Cc1ccc(CSc2nnc(-c3cnccn3)o2)cc1	1	0.3	0.7	70*	27	6
Cc1ccc(S(=O)(=O)N/N=C\c2ccc([N+](=O)[O-])o2)cc1	.	0.9	0.2	14	79*	35
CCS(=O)(=O)NCCc1cc2c(OC)ccc(OC)c2[nH]c1=O	-9	.	.	.	.	-10
SMILES	tolC growth inh	CYP2C19 act	CYP2C9 act	CYP2C19 inhib	CYP2C9 inhib	E coli WT exp
Cc1cccc(OCC(=O)OCC(=O)c2c(N)n(C)c(=O)n(C)c2=O)c1	-11	0.6	0.9	45	10	-2
C[C@@H]1CCC[C@H](C)N1NC(=O)c1ccc(Cl)c(S(N)(=O)=O)c1	5	.	.	.	.	.
COc1ccc(OCCCSc2ncccn2)cc1	-2	0.4	0.8	64*	22	12
c1csc(C2C3=C(Nc4ncnn42)c2ccccc2OC3)c1 (stereo not drawn)	19	0.7	0.6	29	37	0
COCCNC(=O)CS(=O)Cc1nc(-c2ccc(OC)cc2)oc1C (stereo not drawn)	-17	0.7	0.9	28	9	-13
Cc1cc(C(=O)NNC(=S)NC(C)c2ccccc2)c2ccccc2n1 (stereo not drawn)	.	1	0.4	-4	55*	3
CCS(=O)(=O)N1CCN(S(=O)(=O)c2ccc(F)cc2)CC1	-11	.	.	.	.	7
CCOc1ccc(NC(=O)COC(=O)c2cccnc2)cc1	-5	0.9	0.8	13	16	10
Cc1ccc(S(=O)(=O)N2CCN(CC(=O)NC(=O)NCc3ccccc3)CC2)cc1C	.	0.9	1	11	-2	-8
CCN(CCC(=O)Nc1ccc(Br)c(C)c1)Cc1ccccc1	.	0.6	0.4	38	64*	28
COc1ccccc1C1=Nn2c(nnc2C2CCCCC2)SC1	15	0.6	0.7	39	33	6
O=C(NCc1cccs1)C1CCN(S(=O)(=O)c2cccc3cccnc23)CC1	-6	0.5	1.8	54*	-77	-5
COc1ccc(S(=O)(=O)N2CCC(C(=O)Nc3cccc(C(C)=O)c3)CC2)cc1C	-4	0	1.8	97*	-78	2
CCOC(=O)CNC(=O)CSc1nc(N)cc(N)n1	-17	1	1.1	-3	-14	7
Nc1cccnc1Sc1cc(Cl)cc(Cl)c1	.	0.5	1.7	48	-72	18
O=C(Nc1sc2c(c1C(=O)NCc1ccco1)CCCC2)c1ccc2c(c1)OCO2	20	0.4	0.2	63*	84*	-19
COc1ccc(COC(=O)Nc2cc3c(C(F)(F)F)nn(C)c3s2)cc1	.	0.5	1.1	49	-10	12
CCCCn1c(SCc2nnc(-c3ccccc3)o2)nc2c1c(=O)n(C)c(=O)n2C	27	0.4	0.2	64*	77*	-1
O=C(CC1N=C2c3ccccc3N=C(SCc3ccc(Cl)cc3)N2C1=O)NCc1ccco1 (stereo not drawn)	49	0.9	0.3	5	72*	-17
C=CCc1cc(OC)ccc1OCC(O)CN1CCN(c2ccc(OC)cc2)CC1 (stereo not drawn)	26	0.8	1.1	15	-9	12
CCN(CC)S(=O)(=O)c1cccc(C(=O)Oc2cccnc2)c1	-27	0.9	0.9	14	11	-7
COc1ccc2[nH]c(C)c(CCN3C(=O)OC(C)(C)C3(C)O)c2c1 (stereo not drawn)	-8	0	0.1	99*	86*	-5
Nc1cc(-c2ccc(Br)cc2)nn1S(=O)(=O)c1cccc2nsnc12	.	0	0.1	96*	89*	-7
COC(=O)c1cc(NC(=O)Cc2coc3cc(OC)ccc23)cc(C(=O)OC)c1	23	0.4	0.1	58*	92*	-6
Cc1cc(C)cc(OC(=O)CS(=O)c2ccc(C(F)(F)F)cc2[N+](=O)[O-])c1 (stereo not drawn)	.	1	2*	-3	-102	3
Cc1[nH]c2c(Br)cccc2c1[C@H]1[C@@H](CC#N)C1(C)C	.	0.6	0.4	45	55*	5
